This note sets out measurements from ChEMBL document CHEMBL2413018, “Nonclassical antifolates, part 4. 5-(2-aminothiazol-4-yl)-4-phenyl-4H-1,2,4-triazole-3-thiols as a new class of DHFR inhibitors: synthesis, biological evaluation and molecular modeling study” (Eur J Med Chem, 2013).

Test [1] has as its system Schistosoma mansoni. As to the kind of experiment: Antischistosomal activity against Schistosoma mansoni assessed as mortality at 50 ug/ml after 24 hrs by microscopic analysis. It is filed as functional. In outline:
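Adult worms, 3 male plus 3 female per well, triplicate wells. Compounds in DMSO, 0.5% DMSO as negative control, praziquantel 0.1 µg/ml as positive control. Incubated 37 °C for 24 h, then scored under a dissecting microscope. Worms motionless for at least 1 min, coiled and darkened, counted dead. Activity given as % dead worms per well.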

Test [2] relates to Bacillus subtilis. The test can be described thus: Antibacterial activity against Bacillus subtilis after 24 hrs by microdilution susceptibility method. The test is classed as functional. The essentials: (§1)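 Microdilution in Müller-Hinton broth. Compounds dissolved in DMSO at 64 µg/mL, then twofold dilutions from 64 down to 0.125 µg/ml. Inoculum 10^6 CFU/ml. Plates held 24 h at 37 °C. MIC taken as the lowest concentration giving no visible growth by eye.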

Test [3] relates to Staphylococcus aureus. The test can be described thus: Antibacterial activity against Staphylococcus aureus after 24 hrs by microdilution susceptibility method. The test is classed as functional. The essentials: as §1
Test [4] deals with Pseudomonas aeruginosa. As to the kind of experiment: Antibacterial activity against Pseudomonas aeruginosa at 200 ug/disc after 24 hrs by agar disc-diffusion method. As to conditions: for zone of inhibition at 200 µg/disc: read-out: DIZ. The test is classed as functional. The essentials:
(§2)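 Disc diffusion on Müller-Hinton agar. 8 mm filter-paper discs carried test solution in DMSO at 200 µg/disc and were placed on agar pre-inoculated with each bacterium. Incubated at 37 °C; inhibition zone diameter measured after 24 h. DMSO solvent control.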

Test [5] has as its system Candida albicans. As to the kind of experiment: Antifungal activity against Candida albicans at 200 ug/disc after 48 hrs by agar disc-diffusion method. As to conditions: read-out: DIZ. The test is classed as functional. The essentials:
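Disc diffusion for Candida albicans on Müller-Hinton agar. 8 mm discs loaded at 200 µg/disc from DMSO, with clotrimazole 200 µg/disc as reference. Plates held at 25 °C for 48 h, then growth-inhibition zone diameter measured in mm.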

The test system of test [6] is Escherichia coli. The test can be described thus: Antibacterial activity against Escherichia coli at 200 ug/disc after 24 hrs by agar disc-diffusion method. It is filed as functional. As to conditions: for zone of inhibition at 200 µg/disc: read-out: DIZ. The essentials: as §2
Test [7] relates to Bacillus subtilis. As to the kind of experiment: Antibacterial activity against Bacillus subtilis at 200 ug/disc after 24 hrs by agar disc-diffusion method. It is filed as functional. As to conditions: for zone of inhibition at 200 µg/disc: read-out: DIZ. In outline:
as §2

Test [8] concerns Staphylococcus aureus. The test can be described thus: Antibacterial activity against Staphylococcus aureus at 200 ug/disc after 24 hrs by agar disc-diffusion method. It is filed as functional. As to conditions: for zone of inhibition at 200 µg/disc: read-out: DIZ. The essentials:
as §2

Test [9] concerns the target T1, Dihydrofolate reductase (Bos taurus, UniProt P00376).
T1 sequence (P00376 whole entry): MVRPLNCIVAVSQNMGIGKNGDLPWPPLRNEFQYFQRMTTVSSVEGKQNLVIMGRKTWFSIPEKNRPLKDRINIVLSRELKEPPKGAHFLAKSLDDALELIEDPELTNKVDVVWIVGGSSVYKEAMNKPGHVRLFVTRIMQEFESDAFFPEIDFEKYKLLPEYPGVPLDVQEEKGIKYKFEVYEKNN
As to the kind of experiment: Inhibition of bovine liver DHFR measured every 1 min for 10 mins.

The subject of test [10] is Pseudomonas aeruginosa. The test can be described thus: Antibacterial activity against Pseudomonas aeruginosa after 24 hrs by microdilution susceptibility method. It is filed as functional.
For test [11], the system named is Escherichia coli. As to the kind of experiment: Antibacterial activity against Escherichia coli after 24 hrs by microdilution susceptibility method.
Test [12] relates to HepG2. As to the kind of experiment: Cytotoxicity against human HepG2 cells after 48 hrs by MTT assay. As to conditions: HepG2, 48 h, read-out: LC50 (the source's name). It is filed as functional. The essentials:
(§3)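 HCT116, HepG2 and MCF7 cells grown in RPMI 1640 with 1% antibiotic-antimycotic and 1% L-glutamine at 37 °C, 5% CO2, seeded at 10 x 10^3 cells/well for 24 h. Exposed in serum-free medium to 0.78–100 µM for 48 h, then MTT added for 4 h and dissolved overnight in 10% SDS.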

The subject of test [13] is A549. As to the kind of experiment: Cytotoxicity against human A549 cells after 48 hrs by MTT assay. As to conditions: A549, 48 h, read-out: LC50 (the source's name). It is filed as functional. In outline: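 A549 cells grown in DMEM with 1% antibiotic-antimycotic and 1% L-glutamine at 37 °C, 5% CO2, seeded at 10 x 10^3 cells/well for 24 h. Exposed in serum-free medium to 0.78–100 µM for 48 h, then MTT added for 4 h and dissolved overnight in 10% SDS.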

Test [14] concerns MCF7. As to the kind of experiment: Cytotoxicity against human MCF7 cells after 48 hrs by MTT assay. As to conditions: MCF7, 48 h, read-out: LC50 (the source's name). It is filed as functional. In outline: as §3
The subject of test [15] is HCT-116. The test can be described thus: Cytotoxicity against human HCT116 cells after 48 hrs by MTT assay. It is filed as functional. As to conditions: HCT-116, 48 h, read-out: LC50 (the source's name). The essentials: as §3

Converted amounts (≈) assume the structure as drawn.

Regarding `CC(=O)N(C(C)=O)c1nc(-c2nnc(S)n2-c2ccc(Oc3ccccc3)cc2)cs1`, the mortality at 50 µg/mL in test [1] was determined as 100%. In addition, the MIC in [2] is 2 µg/mL (≈ 4.43 µM); in test [3] it was 4 µg/mL (≈ 8.86 µM). Further, the zone of inhibition at 200 µg/disc was 8 mm in test [4]; 8 mm in test [5]; 8 mm in test [6]; 20 mm in test [7]; 18 mm in test [8]. In test [9], this molecule displayed an IC50 of 15 µM.

GENTAMICIN: the MIC in test [10] is 1 µg/mL; in test [2], 2 µg/mL; in [3], 2 µg/mL. The inhibition zone (IZ) was found to be 19 mm in [4], 20.8 mm in test [6], 25 mm in test [7] and 26.5 mm in [8].

`COc1ccccc1-n1c(S)nnc1-c1csc(N(C(C)=O)C(C)=O)n1`: the MIC amounted to 0.8 µg/mL (≈ 2.05 µM) in test [11] and 4 µg/mL (≈ 10.3 µM) in test [2]. Further, the zone of inhibition at 200 µg/disc in [4] is 8 mm; in [5] it was 8 mm; in test [6] it was 16 mm; in [7], 20 mm; in test [8] it was 8 mm.

On to `COc1ccc(-n2c(S)nnc2-c2csc(N)n2)cc1`, for which the zone of inhibition at 200 µg/disc is 8 mm in test [4]; 8 mm in test [5]; 8 mm in [6]; 12 mm in test [7]; 8 mm in [8]. Besides, the IC50 in test [9] came out at 21 µM.

Consider `Nc1nc(-c2nnc(S)n2-c2ccc(Cl)cc2)cs1`, for which the mortality at 50 µg/mL in test [1] was 5%. In addition, the zone of inhibition at 200 µg/disc in test [4] stood at 8 mm; in [5], 12 mm; in test [6], 8 mm; in test [7], 12 mm; in test [8], 8 mm. In addition, in test [9], the IC50 worked out at 18 µM.

`Cc1ccc(-n2c(S)nnc2-c2csc(N)n2)cc1`: in [1], the mortality at 50 µg/mL worked out at 10.5%. Besides, the zone of inhibition at 200 µg/disc in test [4], in [5], in test [6], in test [7] and in test [8] was 8 mm throughout. 24 µM corresponded to half-maximal inhibition in [9] (IC50).

For the molecule `CC(=O)N(C(C)=O)c1nc(-c2nnc(S)n2-c2ccc(Cl)cc2)cs1`, the CC50 in [12] is 29.1 µM. For the same molecule, the MIC in [2] and in [3] was 4 µg/mL (≈ 10.2 µM) throughout. For the same molecule, the zone of inhibition at 200 µg/disc was 8 mm in [4]; 8 mm in test [5]; 8 mm in test [6]; 21 mm in test [7]; 16 mm in test [8]. The IC50 in test [9] is 10 µM.

With `Nc1nc(-c2nnc(S)n2-c2ccccc2)cs1`, the mortality at 50 µg/mL in test [1] stood at 16.6%. Further, the zone of inhibition at 200 µg/disc in test [4], in test [5], in test [6], in test [7] and in [8] was 8 mm throughout.

For the molecule `CC(=O)N(C(C)=O)c1nc(-c2nnc(S)n2-c2ccccc2)cs1`, the CC50 in test [13] was 33.2 µM. Further, the zone of inhibition at 200 µg/disc in test [4], in test [5], in test [6], in [7] and in test [8] was 8 mm in each case. The molecule also showed an IC50 in test [9] of 35 µM.

Consider `Clc1ccccc1C(c1ccccc1)(c1ccccc1)n1ccnc1` [CLOTRIMAZOLE], for which the zone of inhibition at 200 µg/disc in test [5] was found to be 21 mm.

For the molecule `Nc1nc(-c2nnc(S)n2-c2ccc(Oc3ccccc3)cc2)cs1`, the mortality at 50 µg/mL in test [1] worked out at 55.6%. Also, the MIC in test [10] came out at 1 µg/mL (≈ 2.72 µM); in test [11], 0.5 µg/mL (≈ 1.36 µM); in test [2], 0.5 µg/mL (≈ 1.36 µM); in test [3], 0.5 µg/mL (≈ 1.36 µM). Besides, the zone of inhibition at 200 µg/disc was determined as 16 mm in test [4]; 14 mm in [5]; 20 mm in test [6]; 32 mm in test [7]; 28 mm in [8].

In the case of `O=C(O)c1cn(C2CC2)c2cc(N3CCNCC3)c(F)cc2c1=O` [CIPROFLOXACIN], the MIC worked out at 1 µg/mL (≈ 3.02 µM) in test [10], 0.5 µg/mL (≈ 1.51 µM) in test [2] and 0.5 µg/mL (≈ 1.51 µM) in test [3]. Moreover, the zone of inhibition at 200 µg/disc amounted to 36 mm in test [4], 38 mm in test [6], 35 mm in test [7] and 32 mm in [8].

For the molecule `COc1ccc(-n2c(S)nnc2-c2csc(N(C(C)=O)C(C)=O)n2)c(OC)c1`, the mortality at 50 µg/mL in test [1] amounted to 0%. Besides, the zone of inhibition at 200 µg/disc in [4], in test [5], in [6], in test [7] and in test [8] was 8 mm throughout. The same molecule gave an IC50 in [9] of 8 µM.

As for `CC(=O)N(C(C)=O)c1nc(-c2nnc(S)n2-c2ccc(C)cc2)cs1`, the CC50 stood at 23.8 µM in [14], 18.9 µM in test [12] and 25 µM in [13]. For the same molecule, the zone of inhibition at 200 µg/disc in test [4], in test [5], in test [6], in test [7] and in test [8] was 8 mm throughout.

As to `COc1cccc2c1C(=O)c1c(O)c3c(c(O)c1C2=O)C[C@@](O)(C(=O)CO)C[C@@H]3O[C@H]1C[C@H](N)[C@H](O)[C@H](C)O1` [DOXORUBICIN], the CC50 in [14] turned out to be 26.1 µM; in [12], 21.4 µM; in test [15] it was 37.7 µM; in test [13], 28.3 µM.

In the case of `CN(Cc1cnc2nc(N)nc(N)c2n1)c1ccc(C(=O)N[C@@H](CCC(=O)O)C(=O)O)cc1` [METHOTREXATE], the zone of inhibition at 200 µg/disc in test [4], in test [5], in test [6], in test [7] and in [8] was 8 mm each time.

As for `COc1ccccc1-n1c(S)nnc1-c1csc(N)n1`, the MIC turned out to be 8 µg/mL (≈ 26.2 µM) in [11] and 4 µg/mL (≈ 13.1 µM) in test [2]. The zone of inhibition at 200 µg/disc in test [4] came out at 8 mm; in test [5] it was 8 mm; in [6] it was 15 mm; in test [7], 16 mm; in [8], 12 mm. In test [9], this molecule had an IC50 of 24 µM.

In the case of `COc1ccc(-n2c(S)nnc2-c2csc(N(C(C)=O)C(C)=O)n2)cc1`, the mortality at 50 µg/mL in [1] was found to be 6%. Besides, the CC50 in test [13] was determined as 35.4 µM. The zone of inhibition at 200 µg/disc in [4] amounted to 8 mm; in test [5], 8 mm; in test [6], 8 mm; in test [7], 14 mm; in test [8] it was 12 mm. The molecule further came in with an IC50 in test [9] of 5 µM.

Regarding `O=C(C1CCCCC1)N1CC(=O)N2CCc3ccccc3C2C1` (centres undefined) [PRAZIQUANTEL], the mortality at 50 µg/mL in [1] was found to be 100%.
